Test results published in the RNAGym collection of RNA variant scans (doi:10.1126/science.aae0568).
This sample holds only a part of the variants without activity.

B1: tRNA (parent)
chain: GUUCCGUUGGCGUAAUGGUAACGCGUCUCCCUCCUAAGGAGAAGACUGCGGGUUCGAGUCCCGUACGGAACG

Variants of: B1
Test: yeast fitness relative to wild type (ratio to wild type); higher = fitter; tRNA-Arg(CCU), competitive growth, 37 C, YPD
Outline: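 Amplicons of the tRNA-Arg(CCU) gene were sequenced, 100-nucleotide paired-end, from the start population and from each end population of a pooled yeast competition. The competition, in six parallel replicates, lasted 24 hours in YPD at 37°C. Fitness relative to wild type was calculated from changes in genotype frequencies. Genotypes had to have ≥ 100 starting reads, and estimates < 0.5 were set to 0.5.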

Variant	yeast fitness
G18A A20G	0.613
G9C U59A	0.737
U3C C11G A21U G56A	≤ 0.5
G10A C34U G44A	≤ 0.5
G10A A36U A37G	≤ 0.5
U3G G44A G67C	≤ 0.5
G6A G10C C29U C61A C62U A65U A69C	≤ 0.5
U3A U16A C22U A36C G38U G48C	≤ 0.5
A37G A42U A65C A69C	≤ 0.5
G17A A42G	0.732
C11U C29G C33U C60U A65U A69U	≤ 0.5
C24G U28G C29G	≤ 0.5
G12A U19C G23C G67C	≤ 0.5
U3A C62U G63C	≤ 0.5
U8C G25C G38C C49U A57U C66A	≤ 0.5
U64A A69U	0.834
A37C U47G U53A	0.535
C5A G18A G25A C31U U47C C61U	≤ 0.5
A15U C30U A37G U59A	≤ 0.5
C4G U26A U47G U54C	≤ 0.5
U3C U47A U53C	≤ 0.5

Variant	yeast fitness
U3C C66A	0.711
A20U C29U C49G C55A G68C	≤ 0.5
C4A A20C C27U	0.636
U19C A57G	0.945
U19C A36U C62G	0.529
U26A G56A	1.02
C4U C34G A69C	0.664
C11U C22G A36G	0.675
U2C C11A C31U C33U A42C C61U	≤ 0.5
C22U A40U A43U	≤ 0.5
A43U U47C C55G	≤ 0.5
A43U U47C C55A	≤ 0.5
A15U G18C A21G U59A C61G	≤ 0.5
A14G G18A C55U	≤ 0.5
G10C G18A C30G G44A G48A G58A	≤ 0.5
C24U A42U C61U	0.641
A40G G63A G67A	≤ 0.5
C49U A70C	1.02
U8A C31G A57C C61U	0.506
A21G C61A G67A	0.532
A15C A20G A21U C66G	≤ 0.5

Variant	yeast fitness
U3A A57U A65C A69C	0.593
U7A A37G A43G U53A G58C C66G	≤ 0.5
C4U G25A G67C	0.58
U28C A42U A43G	0.597
G18C G25C U28G A42G	≤ 0.5
C27U G52C	0.7
U13A C33U A45C C46G U54C A69U	≤ 0.5
A15C U35A	0.599
C4A A42G C60G	0.53
A20G G23A G38A	≤ 0.5
G12A C27G A36U A65U	≤ 0.5
A14U C27U C55G	0.517
A21C C27G C29A A65C	≤ 0.5
G12A A57G	0.909
G9C C11A A40C A70U	0.704
A21U C22G U59C	≤ 0.5
C24A C27U A40U A57C	0.512
C5A A36G A42C A43U	≤ 0.5
G41A C66U	0.685
U7A U47A	0.643
C27G C33U	0.592

Variant	yeast fitness
C4G G10C C31U U53A	≤ 0.5
U2A U3G C11A U16C C22G A57C	≤ 0.5
C24A U26G A43C G68C	≤ 0.5
G10A C27G U28G C34U C46G G67A	≤ 0.5
G9C C22G G50A	≤ 0.5
C4G U26A C27U A43G C55U C62U	0.589
A15C U47C A69U	0.551
G6A U26G A36U	≤ 0.5
C5G G67U	0.859
G18A G25C C49U	0.74
C11A C30U A42C	≤ 0.5
U8A G23A C30G U59A A70C	≤ 0.5
G44C C60A	0.572
A42U C55U A69C	0.511
U35C A70C	0.927
A40C C55A C66A	0.578
G6A U8A A14C A21U A40G	≤ 0.5
U3C G38A A45C	≤ 0.5
G17C C24A A45C G52A	≤ 0.5
G9A C31A G41C C55U	≤ 0.5
U3C A15G C60G C62U	≤ 0.5
